Hits are enriched below; roughly 3.7% of the tested compounds scored in any of these assays.
KCNQ1 act: human KCNQ1 channel potentiation or activation | P51787 | CHO-K1 KCNQ1, thallium flux FluxOR fluorescence; stronger effect = higher value | B-score at 10 µM | hit rate 0.35% among 310,000 | AID 2648;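 active means fluorescence ratio B-score, a plate-corrected score, at least three library SD, with initial intensity B-score within 5 SD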
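Doses: Single concentration per compound, DMSO matched to controls | Test system: KCNQ1-transfected CHO-K1 cells | Timing: 90 min dye loading and 20 min compound exposure, both at room temperature | Measured by: Kinetic FluxOR thallium fluorescence, 10-s 1-Hz baseline, 110-s post-stimulus read | Medium: Assay buffer with matched DMSO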
Kir21 block: blocks the mouse Kir2.1 inward-rectifier potassium channel | hit rate 0.85% among 310,000 | B-score at 10 µM | HEK293-Kir2.1, FluxOR thallium flux fluorescence; stronger effect = lower value | AID 1672 | P35561;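 active means fluorescence ratio B-score at or below minus 3 SD of library scores, with starting-brightness B-score within 2 SD, cut at about -4.2 in these data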;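 further: channel flux triggered by added potassium and thallium sulfate stimulus; B-score of peak minus minimum fluorescence over baseline after thallium stimulus; more negative B-score means stronger Kir2.1 block with less thallium influx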
KCNK3 inh: human KCNK3 channel inhibition, primary screen; CHO-KCNK3 thallium flux, FluxOR fluorescence; stronger effect = lower value; B-score at 10 µM; hit rate 0.84% among 340,000;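 active means B-score under library mean minus 4 SD, starting fluorescence ratio at most library mean plus 5 SD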;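 further: more negative B-score means stronger inhibition of thallium flux through KCNK3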
KCNQ1 inh: human KCNQ1 channel inhibition. P51787. CHO-K1 KCNQ1, FluxOR thallium flux fluorescence; stronger effect = higher value. B-score at 10 µM. hit rate 1.3% among 310,000. AID 2642;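 active means compounds whose thallium flux B-score, printed positive for inhibition, exceeds three library SD while starting fluorescence stays within three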;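 further: channel opened by potassium depolarization with thallium stimulus after 20 min compound exposure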
KCNK9 inh: blocks the human KCNK9 two-pore domain potassium channel; Q9NPC2; HEK293 KCNK9, FluxOR thallium flux fluorescence; stronger effect = lower value; B-score at 10 µM; hit rate 1.2% among 310,000; AID 488922;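 active means ratio B-score over 3 SD below the library mean, with starting fluorescence within 5 SD of its mean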;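 further: negative B-score means less thallium flux so channel inhibition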
Target sequence (Q9NPC2 whole entry, looked up, the tested form may be a part): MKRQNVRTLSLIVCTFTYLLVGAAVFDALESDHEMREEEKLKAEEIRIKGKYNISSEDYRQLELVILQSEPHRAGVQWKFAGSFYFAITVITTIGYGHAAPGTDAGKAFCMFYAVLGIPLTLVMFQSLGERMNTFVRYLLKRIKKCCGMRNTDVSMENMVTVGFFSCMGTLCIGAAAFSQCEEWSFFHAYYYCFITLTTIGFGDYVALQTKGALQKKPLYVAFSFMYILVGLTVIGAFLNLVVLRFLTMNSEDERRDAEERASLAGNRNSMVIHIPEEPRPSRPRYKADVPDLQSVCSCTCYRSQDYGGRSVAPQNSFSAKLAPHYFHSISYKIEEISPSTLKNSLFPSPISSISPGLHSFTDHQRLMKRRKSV
hERG rescue: compounds protecting human hERG from proarrhythmic drug block | Q12809 | activation (rescue from dofetilide block), less the hit threshold, % at 10 µM | CHO-hERG, FluxOR thallium flux, dofetilide IC70 present | hit rate 0.51% among 310,000;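 active means activation above the mean of controls blocked by dofetilide plus 5 SD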;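 further: thallium influx through hERG after potassium depolarization seen as dye fluorescence rise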
KCNK9 inh conf: human KCNK9 inhibitor confirmation; shares compounds with KCNK9 inh; HEK293 KCNK9 cells, FluxOR thallium flux fluorescence; inhibition, % at 10 µM; hit rate 43% among 4,900;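 active means thallium signal inhibited by more than 5 SD of the compound-free buffer control wells, on both duplicate plates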;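 further: 0% = assay buffer control wells without compound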
Kir21 sel: mouse Kir2.1 off-target activity of KCNK9 modulators. shares compounds with KCNK9 inh. Kir2.1 cells, FluxOR thallium flux fluorescence. hit rate 4% among 4,900. inhibition, % at 10 µM;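 active means thallium signal drop more than 5 SD beyond the mean of the no-compound control wells, seen in both duplicate plates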;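 further: signal is fluorescence rise after thallium addition divided by baseline fluorescence; plate controls were assay buffer only for no effect and full block by chlorpromazine control for full effect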
HEK293 Tl ctr: second check of KCNK9 modulator effects in non-induced HEK293 cells; shares compounds with KCNK9 inh; FluxOR thallium flux; inhibition, % at 10 µM; hit rate 40% among 4,900; AID 492997;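 active means thallium signal drop beyond 5 SD of the untreated control mean, on both duplicate plates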;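 further: plate controls were buffer only IC0 wells for no effect and SID17386958 at its maximal inhibitory level for full effect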
Starred values were filed as active, the others as inactive; i = inactive; / = not tested or not shown.

SMILES	KCNQ1 act	Kir21 block	KCNK3 inh	KCNQ1 inh	KCNK9 inh	hERG rescue	KCNK9 inh conf	Kir21 sel	HEK293 Tl ctr
COc1ccc(C(C)=O)cc1COC(=O)c1ccc(C)c(S(=O)(=O)N2CCOCC2)c1	/	/	i	/	/	/	/	/	/
Cc1cc(C(=O)CSc2nnnn2-c2ccc(O)cc2)c(C)n1Cc1ccc2c(c1)OCO2	i	0.5	i	i	-9.8*	-7	28%*	i	i
Cc1ccc(S(=O)(=O)Nc2ncc(C(F)(F)F)cc2Cl)cc1	i	0.07	i	i	i	-5	/	/	/
CCC(C)(C)n1nnnc1C(C(C)C)N(Cc1ccco1)Cc1cc2cc3c(cc2[nH]c1=O)OCO3 (configuration not stated)	i	0.83	i	i	-10*	-9	42%*	i	42%*
O=C(CCc1ccccc1)n1nc(-c2ccccc2)nc1NCc1ccco1	i	0.02	i	i	-8.4*	-9	i	i	33%*
C/C(=N\NC(=O)COc1ccc(C(C)(C)C)cc1)c1cc2ccccc2o1	i	0.68	i	i	i	-3	i	i	i
CCCS(=O)(=O)N1CCN=C1SCc1cccc2ccccc12	i	-0.84	i	i	i	-12	i	i	i
CC1(C)C(=O)Nc2ccccc2N1C(=O)COC(=O)/C=C/c1ccc(OC(F)F)cc1	i	0.31	i	i	i	-12	/	/	/
Cc1cccc(C(=O)O/N=C/c2c(Cl)n(C)c3ccccc23)c1	i	1.8	i	i	-12*	-8	48%*	i	34%*
Cc1ccc(Nc2cc(C)c3c(O)cccc3n2)cc1C	i	-1.8	i	i	i	-16	/	/	/
Cc1cccc(C)c1OCC(O)CN1CCC(CN2C(=O)c3cccc4cccc(c34)C2=O)CC1 (configuration not stated)	i	1.1	i	i	i	-22	i	i	i
COc1ccc(C(=O)C2CCCN(C(=O)c3ccc(C(C)=O)s3)C2)c(C)c1 (configuration not stated)	i	-0.01	i	i	i	-13	i	i	i
O=C1C=C(c2ccc(F)cc2OCc2ccccc2)C[C@@H](c2ccc(Cl)cc2)C1	/	/	i	/	/	/	/	/	/
CC(C)(C)OC(=O)N1CCC[C@H]1c1nnc(SCc2ccc(Cl)cc2Cl)o1	i	-3.3	i	i	i	-5	/	/	/
O=C(N/N=C/c1cn(-c2ccccc2)nc1-c1ccc(F)cc1)c1ccc2c(c1)OCO2	i	0.87	i	i	-10*	-24	55%*	i	i
Cc1ccc(C)c(C(=O)COC(=O)c2cc(Cl)nc3ccccc23)c1	i	-1.2	i	i	-9.4*	-10	67%*	i	45%*
CCN(CC(=O)NCc1ccc(F)cc1)C(=O)Cc1ccc(OC)cc1	i	1.5	i	i	i	-5	/	/	/
CCN(CC(=O)Nc1ccccc1OC)C(=O)CN1C(=O)NC(C)(c2ccc3ccccc3c2)C1=O (configuration not stated)	/	/	i	/	/	/	/	/	/
Cc1onc(-c2ccccc2Cl)c1C(=O)NC(=S)NCc1cccnc1	i	-0.92	i	i	i	-12	i	i	i
Cc1ccc2nsnc2c1S(=O)(=O)N1CCN(Cc2ccc3c(c2)OCO3)CC1	i	-1.4	i	i	i	0	i	i	i
Cc1cccc(N=Cc2cc(Br)cc(Cl)c2O)c1	i	-0.97	i	i	i	4	/	/	/
CC(C)(C)C(=O)NC(=S)N1CCc2ccccc21	i	-1.6	i	i	i	-5	/	/	/
COc1ccc(-n2nc([N+](=O)[O-])c(=NCCc3ccc(C)cc3)n2O)cc1	i	-0.18	i	i	i	-13	i	i	i
C/C(=N\Nc1ncc(Cl)cc1Cl)c1ccccn1	i	-2.8	i	11*	-10*	-29	50%*	i	36%*
CC(c1ccccc1)n1c(SCC(=O)N2CC(=O)Nc3ccccc32)nc2ccccc2c1=O (configuration not stated)	i	2.2	i	i	-9*	-6	36%*	i	i
